From the EternaBench riboswitch data

Test system: MS2 coat protein
Assay: apparent Kd, MS2 coat protein; higher = weaker binding; RNA-MaP array; FMN 200 µM where present
Procedure, shortened: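 Designs were transcribed by stalled E. coli RNA polymerase on Illumina sequencing-chip clusters. They were titrated with SNAP-549-labelled MS2 coat protein from 0.7 or 1.5 nM, doubling to 3 µM, in 100 mM Tris-HCl pH 7.5, 80 mM KCl, 4 mM MgCl2, BSA, DTT, yeast tRNA and Tween-20, without and then with constant ligand. The apparent Kd is the median of filtered per-cluster fits after normalisation of green signal to red-channel RNA signal and control-cluster median Fmax.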

[1] = designed as: OFF switch for flavin mononucleotide, no ligand
[2] = ligand present: flavin mononucleotide, designed as: OFF switch for flavin mononucleotide
[3] = designed as: ON switch for flavin mononucleotide, no ligand
[4] = ligand present: flavin mononucleotide, designed as: ON switch for flavin mononucleotide

Sequence | apparent Kd [1] [nM] | apparent Kd [2] [nM] | apparent Kd [3] [nM] | apparent Kd [4] [nM]
GAUUGACAUGAGGAUCACCCAUGUGAGGAUAUCGGCUGGACCGUGUUGGCUUCCGUUUCGAGAAGGCGCAUAGG | 26.1 | 48.3 |  | 
GCCAUCGUAUGAGGAUAUGGCACCGAAACGGUGCCAGAAGGCAUGUCAAUAGACAUGAGGAUCACCCAUGUGUUAUCGAUGGCA |  |  | 379 | 36.5
ACAUAGUUAGGAUAUGCUGCUCGUCACUUGCGUGAUGAGUAGCAGAAGGAACAUGAGGAUCACCCAUGUAAAAA | 28.3 | 25.5 |  | 
AAAAAACAUGAGGAUCACCCAUGUCAGGAUAUCGUUGAAAAAAAAAAAAAAAAAAAAGCGAGAAGGGACACGAA | 72.6 | 68.2 |  | 
GUACUGUAGUGAGGAUAUACGAGAUCGAUAGAUCGGCGAUCCAAUUAUACAUGAGGAUCACCCAUGUAGAAGGCACUUCAGUAC | 8.75 | 55.8 |  | 
UGAUCGAGAGAUCUUAGAUUCUGGUAGGAUAUACAUUAUGAAAAUUUUACAUGAGGAUCACCCAUGUAGAAGGACUAGAGUCUA | 5.44 | 6.33 |  | 
GGAUAGGACAGAGGAUAUACGUGCUAGAGAUACUAGCGAAAUUUCCUCACAUGAGGAUCACCCAUGUAGAAGGCUGUCCUAUCG | 28.1 | 892 |  | 
ACCAUACAUGAGGAUCACCCAUGUUAGGAUAUGAGAGACCCACAUAGUCCUGGUAGCAUCAGAAGGAGCAGGGU | 20.6 | 23.7 |  | 
CUUUCGUGAGGAUAUGAAAAUUCGAUCGUGAGAUCGAGGCUACAGAAGGCACAUGAGGAUCACCCAUGUUCCUC | 31.5 | 320 |  | 
AUCAGCUCUUCAGGAUAUACGUCACUGCGUCAGCAGUGUGGUAAGAUCACAUGAGGAUCACCCAUGUAGAAGGGACGAGCUGAU | 12.2 | 173 |  | 
CACAUGAGGAUCACCCAUGUACUUAAUAUAAAUGUCAGAACCAGAAGGACCAGUUGAUUUGACCGGUAGGAUAUGGGCGGACCG |  |  | 18.1 | 6.89
GCGAAGGGAGGAUAUCCGCGCGCGCACAUGAGGAUCACCCAUGUGCGCGCGCGCGCGCGCGGAGAAGGCCCGGUGC | 16.4 | 13.4 |  | 
AAUUAUUAUUGAGGAUAUCGUAUUGAAACAAUACGAGAAGGCGGGAUAAACAUGAGGAUCACCCAUGUGAGCCUGAUGCUUGUG | 18.1 | 16.5 |  | 
CUCCGCGCUGUCAGGAUAUCCAGGGCCUACCGGCCGGAGAAGGGACAUGAGGAUCACCCAUGUUCGGGUUAGCA | 15.7 | 17.6 |  | 
GUAUUUUGAGGAUAUACUAUUAACCACAUGAGGAUCACCCAUGUUCUAUCAUGAAUUUAUGUAGAAGGCAGAAUGC | 71.8 | 128 |  | 
GGUCCAUUAUGAGGAUAUGGCACCUUAUUGGUGCCAGAAGGCAUGUGUAUUCACAUGAGGAUCACCCAUGUAAUAAAUUGGACC |  |  | 87.2 | 20
AGCUGGUGACAGCAAGAAAUUUCACAUGAGGAUCACCCAUGUAGAAGGCUGUACGGUUACCGUACAGAGGAUAUACAUAGAAAG | 22.4 | 30.5 |  | 
AGGCAGGACCAGAAGGACAUGAGGAUCACCCAUGUAGGAUAUGGGCGUGGUUUAUGGGUACCUGGGAGAAUGACUGGGUUGUCA |  |  | 363 | 29.4
CGAUGUUAUGUCAGGAUAUGCGUUGCGAAAGCAAUGCAGAAGGGACAUGAGGAUCACCCAUGUCCUAACCAUCG | 12.3 | 25.1 |  | 
GGCGGGCACACUGGCCGCUGAAGGAGAAGGCAGUGCACAUGAGGAUCACCCAUGUCGCGUGUGCCUGAGGAUAUCCGUAAAACG | 9.38 | 71.4 |  | 
CCGGAAACGGGUAGCCUGACAUGAGGAUCACCCAUGUGAACCGAGGAUAUGGAUCCUAAUUGGAUCCAGAAGGUGGAAGGCUAC |  |  | 381 | 167
UUUUUGUGAGGAUAUUAGUAGUAAAUGAAUAAAAUUAUUACUGAGAAGGCACAUGAGGAUCACCCAUGUUCCUU | 15.1 | 71.8 |  | 
ACACAUGAGGAUCACCCAUGUACGCGCUGACAGGAGGUCUCACAGGAUAUAUGUGGUGAUGCUACAUAGAAGGGUGAUACCGCG |  |  | 233 | 49.5
ACAUAGUGAGGAUAUGCUGCUCGUCACUUGCGUGAUGAGUAGCAGAAGGCACAUGAGGAUCACCCAUGUAAAGA | 42.3 | 63.7 |  | 
AAAAAACAUGAGGAUCACCCAUGUAAGGAUAUGCUAAAAAAAAAAAAAAAAAAAAAAUGCAGAAGGUACAAAAA | 63.6 | 78.2 |  | 
UCUACUUUACAUGAUUCAUCAACACAGGAUAUACCCGCAACAUGAGGAUCACCCAUGUAGGCCCGGUAGAAGGGUGCUUGGGAA |  |  | 10.8 | 6.43
UUUCGGCUCGAGAAGGUCUAUCGACAUGAGGAUCACCCAUGUUGCCAUGGAAGGAUAUCGAAGGCAGCACGGGAAAUAGUCCGG |  |  | 185 | 53.3
AAUGUGUCAGGAUAUUGUUAGUUUAGUUGUUUGUAUUAGUUCGAGAAGGGACAUGAGGAUCACCCAUGUUGUUA | 36.4 | 29.1 |  | 

Sequence | apparent Kd [1] [nM] | apparent Kd [2] [nM] | apparent Kd [3] [nM] | apparent Kd [4] [nM]
UCUCAGUCAGGAUAUCGUUAAUUUAAUUGUUUGUAUUAGUUCGAGAAGGGACAUGAGGAUCACCCAUGUACUCA | 34 | 94.6 |  | 
UGGUACUAGGGAGGAUAUGGGAAGAUACAUGAGGAUCACCCAUGUUUAAGAAUGCCGAGAGGCAACUAGAAGGCCCAAGUACCU |  |  | 425 | 18.6
CAUAUCGUACGAGGAUAUAUGAGUCCUACAUGAGGAUCACCCAUGUAGGUGAUCUAACGAGAUUAGUAGAAGGCGUACGAUAUG |  |  | 14.1 | 7.85
CGGAGGUCAGGAUAUGCAUGGCGGGACUUGCGUCGUGGCGUGCAGAAGGGACAUGAGGAUCACCCAUGUGGAGC | 82.2 | 145 |  | 
UUUUAACAUGAGGAUCACCCAUGUGAGGAUAUCGAAAUUUAUAUUAAUAUUUAUAUUACGAGAAGGCACAUUUU | 81.6 | 82.4 |  | 
CGUUAAUAUCGAGGAUAUGUCUAGACACAUGAGGAUCACCCAUGUAUGUGUAUAGAAGGCGAUAUUAACAGCAUGUUACAUGCC |  |  | 45.5 | 16.3
AUUUUGUCAGGAUAUGAUUAGUAGGAUGAGAGUGCUACUACUUAGAAGGGACAUGAGGAUCACCCAUGUAUUCC | 16.8 | 20 |  | 
AUAUUGUGAGGAUAUGAACUUAGUAUCGAAACAUACUAAGUUCAGAAGGCACAUGAGGAUCACCCAUGUUUCUC | 68.6 | 430 |  | 
UAAGUUGAGGAGAAGGGAGCACAUGAGGAUCACCCAUGUGGUUCUUUGUGCUCAGGAUAUCCAUGGAGCUCCGUCGAGUUCCAG | 56.7 | 16.6 |  | 
UCGUACUUUCGAGGAUAUCGGUGAUAUAUAUUACGAGAAGGCGAUUGUUUGUUUUACGUCUUAGACAUGAGGAUCACCCAUGUA |  |  | 40.4 | 30.5
CAGUACUGAGGAUAUACAUGAGGAUCACCCAUGUGUCCCUGCUAGGAAACUAGCAAUAGUAGAAGGCAGUACUG | 17.7 | 199 |  | 
AUCAGCUCGUCAGGAUAUACGUCACUGCGUCAGCAGUGUGUUAAGAUCACAUGAGGAUCACCCAUGUAGAAGGGACGAGCUGAU | 6.7 | 27.9 |  | 
GGGUACAUCGGAGGAUAUCAUGUAAAUACAUGAGGAUCACCCAUGUCGAUGGAAACAUCGGAGAUUGAGAAGGCCGAUGUACCG |  |  | 9.76 | 5.01
AACUUGUCAGGAUAUCUUACAUUUGCAUCUUAGUUACCAUUGGAGAAGGGACAUGAGGAUCACCCAUGUUUGGU | 37.1 | 32.2 |  | 
AGCUACGUUUCGUAGCAGCUAGGUGAGGAUAUCCACUCAACAUGAGGAUCACCCAUGUAAACAUGGGAGAAGGCGCCUAGAAAG |  |  | 63.4 | 9.63
UGUUAUUUGACAGGAUAUUGAUUGUUAAGUUUUUACAUGAGGAUCACCCAUGUUGUUCAUUCGUACAAGAAGGGUCAAGUUUUU |  |  | 72.8 | 27.2
AUAUUUGUUUAGAAGGACAUGAGGAUCACCCAUGUCGCUGGGCGCGGGAAACCGUGGGCGGCCAUGUAGGAUAUAGGGAGAUAU | 36.6 | 24 |  | 
ACUGACAUGAGGAUCACCCAUGUCUUGAAUAGGUCAAAUUCACAGGAUAUGCACGAGGACAGAGUGCAGAAGGGUGAUGCAAUG |  |  | 47.7 | 11.7
UAAAUGUGAGGAUAUUCGAUGAACUCGGAGACGAGUUUAUCGGAGAAGGCACAUGAGGAUCACCCAUGUUCCUU | 22.3 | 225 |  | 
CUGCUGGAGCUUUGCUUUAGUCGUACAUGAGGAUCACCCAUGUAGGAUAUGGUAGGCUUCGCUUACUAGAAGGAUAGAGUGGUC | 33.6 | 22.8 |  | 
AUCGUAACAGGAGGAUAUUACACUCGGUUGGUCCGCUGCGGGUUGAAACAUGAGGAUCACCCAUGUAAGAAGGCCUGUGUGACU | 317 | 103 |  | 
CUUUUGUGAGGAUAUCAGUAGUAAAAAAAUAAAAUUACUACUGAGAAGGCACAUGAGGAUCACCCAUGUGCCUC | 13.9 | 12.9 |  | 
AUUUUAUAAUAGAAGGUAGACUUCAUGAGGAUCACCCAUGUGUUGGUACUAAGGAUAUGUAAUAACAUGAGGAUCACCCAUGUU |  |  | 16.1 | 15.2
GCUGGACGUCGAGGAUAUGGGUGUGCGAGUCUUGGCACUGGACAUGAGGAUCACCCAUGUCGCUUCCAGAAGGCGACGUCCCUA |  |  | 35.1 | 6.55
UUAACAUGCUUAGGAUAUCGGAUUUUUUUUUUUCGAGAAGGAAGAUUCUUUUUUUUUUACAUGAGGAUCACCCAUGUUUAUUUU | 10.2 | 5.78 |  | 
CCCGCGUUUCGCGCCUACAUGAGGAUCACCCAUGUUUGUAGGCAGGAUAUCGUCCGCUCUGCGGGCGAGAAGGGCUGUUGUGGU |  |  | 90.8 | 84
GAACAUGUCCGAGGAUAUCUGAGAUCAUUUUCAAGAGAAGGCGGACAUGAGGAUCACCCAUGUCUCUCCUCAUCAACUCCAAAU | 6.95 | 38.5 |  | 
